How the values were obtained:
Type in all cases: functional
T47D = assay: Growth inhibition of human T47D cells at 10 uM after 48 hrs by sulforhodamine B assay; conditions: read-out: GI
Method in brief: (§1)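 NCI-60 panel, adherent cells grown in RPMI 1640 with 5% FBS and 2 mM L-glutamine, plated at 5000–40,000 cells/well and preincubated 24 h at 37 °C, 5% CO2. 10 µM final compound from DMSO stock, triplicate wells, 48 h. Fixed with cold TCA (10% final, 60 min, 4 °C) and stained with 0.4% SRB. Absorbance read at 515 nm; growth calculated against time-zero and control wells.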

MDA-MB-468 = assay: Growth inhibition of human MDA-MB-468 cells at 10 uM after 48 hrs by sulforhodamine B assay; conditions: MDA-MB-468, 48 h, read-out: GI
Method in brief: (§2)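 Run at NCI on the 60-line panel. Cells grown in RPMI 1640 with 5% FBS and 2 mM L-glutamine, plated at 5000–40,000 cells/well by doubling time, and held 24 h at 37 °C before dosing. Drug (DMSO stock) given at a single final 10 µM in triplicate wells for 48 h. Adherent cells fixed with cold TCA (10% final), suspension cells with 16% TCA. SRB stain read at 515 nm. Percent growth from Tz, C and Ti.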

MDA-MB-231 = assay: Growth inhibition of human MDA-MB-231 cells at 10 uM after 48 hrs by sulforhodamine B assay; conditions: MDA-MB-231, 48 h, read-out: GI; method in brief: as §2
CCRF-CEM = assay: Growth inhibition of human CCRF-CEM cells at 10 uM after 48 hrs by sulforhodamine B assay; conditions: read-out: GI; method in brief: as §2
K562 = assay: Growth inhibition of human K562 cells at 10 uM after 48 hrs by sulforhodamine B assay; conditions: K562, 48 h, read-out: GI; method in brief: as §2
[1] = Growth inhibition of human RPMI8226 cells at 10 uM after 48 hrs by sulforhodamine B assay; conditions: RPMI-8226, 48 h, read-out: GI; method in brief: as §2
A549 = assay: Growth inhibition of human A549 cells at 10 uM after 48 hrs by sulforhodamine B assay; conditions: A549, 48 h, read-out: GI; method in brief: as §2
[2] = Growth inhibition of human HOP62 cells at 10 uM after 48 hrs by sulforhodamine B assay; conditions: HOP-62, 48 h, read-out: GI; method in brief: as §2
NCI-H23 = assay: Growth inhibition of human NCI-H23 cells at 10 uM after 48 hrs by sulforhodamine B assay; conditions: NCI-H23, 48 h, read-out: GI; method in brief: as §2
NCI-H322M = assay: Growth inhibition of human NCI-H322M cells at 10 uM after 48 hrs by sulforhodamine B assay; conditions: read-out: GI; method in brief: as §2
NCI-H460 = assay: Growth inhibition of human NCI-H460 cells at 10 uM after 48 hrs by sulforhodamine B assay; conditions: NCI-H460, 48 h, read-out: GI; method in brief: as §2
NCI-H522 = assay: Growth inhibition of human NCI-H522 cells at 10 uM after 48 hrs by sulforhodamine B assay; conditions: NCI-H522, 48 h, read-out: GI; method in brief: as §2
HT-29 = assay: Growth inhibition of human HT-29 cells at 10 uM after 48 hrs by sulforhodamine B assay; conditions: HT-29, 48 h, read-out: GI; method in brief: as §2
KM12 = assay: Growth inhibition of human KM12 cells at 10 uM after 48 hrs by sulforhodamine B assay; conditions: KM12, 48 h, read-out: GI; method in brief: as §2
[3] = Growth inhibition of human SF295 cells at 10 uM after 48 hrs by sulforhodamine B assay; conditions: SF-295, 48 h, read-out: GI; method in brief: as §2
[4] = Growth inhibition of human SF539 cells at 10 uM after 48 hrs by sulforhodamine B assay; conditions: SF-539, 48 h, read-out: GI; method in brief: as §2
[5] = Growth inhibition of human SNB19 cells at 10 uM after 48 hrs by sulforhodamine B assay; conditions: SNB-19, 48 h, read-out: GI; method in brief: as §2
[6] = Growth inhibition of human SNB75 cells at 10 uM after 48 hrs by sulforhodamine B assay; conditions: SNB-75, 48 h, read-out: GI; method in brief: as §2
[7] = Growth inhibition of human LOXIMVI cells at 10 uM after 48 hrs by sulforhodamine B assay; conditions: LOX IMVI, read-out: GI; method in brief: as §2
M14 = assay: Growth inhibition of human M14 cells at 10 uM after 48 hrs by sulforhodamine B assay; conditions: M14, 48 h, read-out: GI; method in brief: as §2
MDA-MB-435 = assay: Growth inhibition of human MDA-MB-435 cells at 10 uM after 48 hrs by sulforhodamine B assay; conditions: MDA-MB-435, 48 h, read-out: GI; method in brief: as §2
SK-MEL-28 = assay: Growth inhibition of human SK-MEL-28 cells at 10 uM after 48 hrs by sulforhodamine B assay; conditions: SK-MEL-28, 48 h, read-out: GI; method in brief: as §2
[8] = Growth inhibition of human UACC257 cells at 10 uM after 48 hrs by sulforhodamine B assay; conditions: UACC-257, 48 h, read-out: GI; method in brief: as §1
[9] = Growth inhibition of human OVCAR4 cells at 10 uM after 48 hrs by sulforhodamine B assay; conditions: OVCAR-4, 48 h, read-out: GI; method in brief: as §2
[10] = Growth inhibition of human OVCAR5 cells at 10 uM after 48 hrs by sulforhodamine B assay; conditions: OVCAR-5, 48 h, read-out: GI; method in brief: as §2
[11] = Growth inhibition of human OVCAR8 cells at 10 uM after 48 hrs by sulforhodamine B assay; conditions: OVCAR-8, 48 h, read-out: GI; method in brief: as §2
[12] = Growth inhibition of human NCI-ADR-RES cells at 10 uM after 48 hrs by sulforhodamine B assay; conditions: read-out: GI; method in brief: as §2
A498 = assay: Growth inhibition of human A498 cells at 10 uM after 48 hrs by sulforhodamine B assay; conditions: A498, 48 h, read-out: GI; method in brief: as §2
[13] = Growth inhibition of human Caki1 cells at 10 uM after 48 hrs by sulforhodamine B assay; conditions: CAKI-1, 48 h, read-out: GI; method in brief: as §2
SN12C = assay: Growth inhibition of human SN12C cells at 10 uM after 48 hrs by sulforhodamine B assay; conditions: read-out: GI; method in brief: as §2
[14] = Growth inhibition of human TK10 cells at 10 uM after 48 hrs by sulforhodamine B assay; conditions: TK-10, 48 h, read-out: GI; method in brief: as §1
[15] = Growth inhibition of human UO31 cells at 10 uM after 48 hrs by sulforhodamine B assay; conditions: UO-31, 48 h, read-out: GI; method in brief: as §1
[16] = Growth inhibition of human PC3 cells at 10 uM after 48 hrs by sulforhodamine B assay; conditions: PC-3, 48 h, read-out: GI; method in brief: as §2
[17] = Growth inhibition of human DU145 cells at 10 uM after 48 hrs by sulforhodamine B assay; conditions: DU-145, 48 h, read-out: GI; method in brief: as §2
MCF7 = assay: Growth inhibition of human MCF7 cells at 10 uM after 48 hrs by sulforhodamine B assay; conditions: MCF7, 48 h, read-out: GI; method in brief: as §2
[18] = Growth inhibition of human Hs 578T cells at 10 uM after 48 hrs by sulforhodamine B assay; conditions: read-out: GI; method in brief: as §2

Compound	inhibition of growth at 10 µM (T47D)	inhibition of growth at 10 µM (MDA-MB-468)	inhibition of growth at 10 µM (MDA-MB-231)	inhibition of growth at 10 µM (CCRF-CEM)	inhibition of growth at 10 µM (K562)	inhibition of growth at 10 µM [1]	inhibition of growth at 10 µM (A549)	inhibition of growth at 10 µM [2]	inhibition of growth at 10 µM (NCI-H23)	inhibition of growth at 10 µM (NCI-H322M)	inhibition of growth at 10 µM (NCI-H460)	inhibition of growth at 10 µM (NCI-H522)	inhibition of growth at 10 µM (HT-29)	inhibition of growth at 10 µM (KM12)	inhibition of growth at 10 µM [3]	inhibition of growth at 10 µM [4]	inhibition of growth at 10 µM [5]	inhibition of growth at 10 µM [6]	inhibition of growth at 10 µM [7]	inhibition of growth at 10 µM (M14)	further results
COc1ccc(Cc2nnc(Nc3cccc(OC)c3)c3ccccc23)cc1	30%	< 30%	37%	< 30%	< 30%	77%	< 30%	35%	< 30%	< 30%	< 30%	63%	< 30%	< 30%	< 30%	< 30%	30%	41%	< 30%	< 30%	inhibition of growth at 10 µM (MDA-MB-435): < 30%; inhibition of growth at 10 µM (SK-MEL-28): < 30%; inhibition of growth at 10 µM [8]: < 30%; inhibition of growth at 10 µM [9]: < 30%; inhibition of growth at 10 µM [10]: < 30%; inhibition of growth at 10 µM [11]: < 30%; inhibition of growth at 10 µM [12]: 30%; inhibition of growth at 10 µM (A498): < 30%; inhibition of growth at 10 µM [13]: < 30%; inhibition of growth at 10 µM (SN12C): < 30%; inhibition of growth at 10 µM [14]: < 30%; inhibition of growth at 10 µM [15]: 57%; inhibition of growth at 10 µM [16]: 30%; inhibition of growth at 10 µM [17]: < 30%; inhibition of growth at 10 µM (MCF7): < 30%; inhibition of growth at 10 µM [18]: < 30%
COc1ccc(Cc2nnc(Nc3ccc(OC)cc3)c3ccccc23)cc1	46%	< 30%	36%	< 30%	< 30%	< 30%	< 30%	< 30%	< 30%	< 30%	< 30%	< 30%	< 30%	< 30%	30%	< 30%	< 30%	< 30%	< 30%	< 30%	inhibition of growth at 10 µM (MDA-MB-435): < 30%; inhibition of growth at 10 µM (SK-MEL-28): < 30%; inhibition of growth at 10 µM [8]: < 30%; inhibition of growth at 10 µM [9]: < 30%; inhibition of growth at 10 µM [10]: < 30%; inhibition of growth at 10 µM [11]: < 30%; inhibition of growth at 10 µM [12]: < 30%; inhibition of growth at 10 µM (A498): 47%; inhibition of growth at 10 µM [13]: < 30%; inhibition of growth at 10 µM (SN12C): 34%; inhibition of growth at 10 µM [14]: < 30%; inhibition of growth at 10 µM [15]: 43%; inhibition of growth at 10 µM [16]: < 30%; inhibition of growth at 10 µM [17]: < 30%; inhibition of growth at 10 µM (MCF7): 38%; inhibition of growth at 10 µM [18]: < 30%
